Measured values from different studies.
Each line is one published result; the experiments were not run side by side.

With `OC[C@H]1O[C@@H](c2ccc(Cl)c(Cc3ccc(O[C@H]4CCOC4)cc3)c2)[C@H](O)[C@@H](O)[C@@H]1O` the AUC was 1450 ng·h/mL (CD-1 mouse; plasma; intravenous; 5 mg/kg).
`CC(C)(O)c1cn(-c2ccc(-c3cccc(S(C)(=O)=O)c3)cc2)c(C(C)(C)c2ccccc2Cl)n1` gave an AUC of 57 µM·h (male C57BL/6 mouse; serum; oral; 10 mg/kg).
For `NC[C@@H]1O[C@H](O[C@H]2[C@@H](O)[C@H](O[C@@H]3[C@@H](O)[C@H](N)C[C@H](N)[C@H]3O[C@H]3O[C@H](CO)[C@@H](O)[C@H](O)[C@H]3N)O[C@@H]2CO)[C@H](N)[C@@H](O)[C@@H]1O`, the AUC was 3400 ng·h/mL (male BALB/c mouse; plasma; oral; 500 mg/kg).
`CC[C@H](C)[C@@H]1NC(=O)[C@@](C)(NC(=O)[C@H](CCCNC(=N)N)NC(=O)[C@H](CC(C)C)NC(=O)[C@@H](NC(=O)[C@H](CCC(N)=O)NC(=O)[C@H](CC(C)C)NC(C)=O)[C@@H](C)O)CCCC=CCCC[C@@](C)(C(=O)N[C@@H](CC(C)C)C(=O)N[C@@H](Cc2ccc3ccccc3c2)C(N)=O)NC(=O)[C@H](CCCNC(=N)N)NC(=O)[C@H](CCC(N)=O)NC1=O` gave an AUC of 76 µM·h (male BALB/c mouse; plasma; intravenous; 5 mg/kg).
For `CNC(=O)[C@H](Cc1c[nH]cn1)NC(=O)CN(CCCc1ccccc1)CC(=O)OC`, the AUC was 1000 ng·h/mL (male C57BL/6 mouse; plasma; intraperitoneal; 30 mg/kg).
`CCc1cc(OC)c2nccc(N3CCc4c(cc(Cn5ccnc5)cc4-c4cn(C)nc4C(F)(F)F)C3=O)c2c1` has an AUC(0-inf) of 3330 ng·h/mL (male CD-1 mouse; plasma; intravenous; 3 mg/kg).
For `CCN1CCN(Cc2cc(NC(=O)c3ccc(C)c(-c4ccc5nc(NC(=O)C6CC6)cn5n4)c3)cc(C(F)(F)F)c2)CC1`, the AUC was 1070 ng·h/mL (Swiss mouse; plasma; intraperitoneal; 3 mg/kg).
For `CC(C)(O)c1cn(-c2ccc(-c3cc(F)c(CO)c(S(C)(=O)=O)c3)cc2F)c(C(C)(C)c2c(Cl)cccc2Cl)n1`, the AUC was 7.4 µM·h (male C57BL/6 mouse; serum; oral; 10 mg/kg).
`COC(=O)CN(CCCc1ccccc1)CC(=O)N[C@@H](Cc1c[nH]cn1)c1nc(C)no1` has an AUC of 200 ng·h/mL (male C57BL/6 mouse; plasma; intraperitoneal; 30 mg/kg).
`COc1ccc2nccc(N3CCc4c(cc(Cn5ccnc5)cc4-c4cn(C)nc4C(F)(F)F)C3=O)c2c1` has an AUC(0-inf) of 1840 ng·h/mL (male CD-1 mouse; plasma; intravenous; 3 mg/kg).
With `CC(C)Oc1c(NC(=O)c2ccc(NC(=O)[C@H](CC(N)=O)NC(=O)c3ccc(NC(=O)c4ccc(C#N)cc4)cc3)cc2)ccc(C(=O)Nc2ccc(C(=O)O)cc2)c1O` the AUC was 517 ng·h/mL (male CD-1 mouse; plasma; subcutaneous; 5 mg/kg; single dose).
The AUC(0-inf) of `CC(C)(C)c1ccc(O)c(CN(Cc2cc(C(C)(C)C)ccc2O)C2CCC(NC(N)=O)CC2)c1` (stereo not drawn) is reported as 6620 ng·h/mL (male C57BL/6 mouse; plasma; oral; 10 mg/kg; single dose).
